In the library only some 2.7% were active in any assay of this set; here they are far more common.
bovine MsrA act = bovine MsrA enzyme activators, primary screen, biochemical, absorbance, HTS | purified bovine MsrA, absorbance read-out | activation, % at 10.6 µM | AID 602163, 2012 | 360,000 compounds, 0.3% hits | Methionine sulfoxide reductase A (Bos taurus); in the data active means activation above about 7.5%;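 further: 0% = vehicle and 100% = reference activator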
ARFGAP1 inhibitor = inhibitors of rat ARFGAP1 GAP activity, primary screen, biochemical, fluorescence polarization, GDP tracer; 360,000 compounds, 0.26% hits; ADP-ribosylation factor GTPase-activating protein 1 (Rattus norvegicus), Q62848; AID 651572, 2012; inhibition, % at 16.5 µM; Arfgap1-stimulated ARF1 GTP hydrolysis, GDP FP detection;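 active means inhibition above a per-plate limit, mean inhibition of low control wells plus 3 SD, cut at about 25% in these data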;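 further: 0% = DMSO wells with enzyme and 100% = wells lacking Arfgap1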
Target sequence (Q62848 1-136 limits assumed): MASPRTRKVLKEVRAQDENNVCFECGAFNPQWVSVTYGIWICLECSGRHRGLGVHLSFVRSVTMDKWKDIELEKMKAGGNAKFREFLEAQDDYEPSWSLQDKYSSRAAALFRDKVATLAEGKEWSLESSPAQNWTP
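Material: rat Arfgap1 GAP domain (His6, aa 1-136), purified enzyme. Also added: human ARF1(Δ1-17)-GTP substrate. Compound dosing: 16.5 µM single point, 1.26% DMSO. Timing: enzyme reaction 120 min at 25 °C after 20 min preincubation. Signal: GDP detection by fluorescence polarization. Read-out basis: percent inhibition of GAP-stimulated GDP formation, scaled between DMSO and no-Arfgap1 medians.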
Rev-erbA mod = modulators of Rev-erb alpha DNA binding, primary screen, biochemical, FITC-DNA, fluorescence polarization, uHTS | Nuclear receptor subfamily 1 group D member 1 (Homo sapiens), P20393 | Rev-erbα–FITC-DNA binding, 90 min | activity, % at 10 µM | 370,000 compounds, 0.79% hits | AID 1259318, 2017;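 active means activity above about 14%, limit read from the data; passing the limit was not always enough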;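 further: 0% = DMSO wells with 35 nM protein and 100% = DMSO wells with 750 nM protein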
MsrA inh = bovine MsrA enzyme inhibitors, primary screen, biochemical, absorbance, HTS; purified bovine MsrA, absorbance read-out; 360,000 compounds, 0.75% hits; Methionine sulfoxide reductase A (Bos taurus); inhibition, % at 15.5 µM; in the data active means inhibition above about 4.5%;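 further: 0% = vehicle wells with enzyme and 100% = reference inhibitor wells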
ASAP1 inh = inhibitors of human ASAP1 ArfGAP activity, primary screen, biochemical, fluorescence polarization | Arf-GAP with SH3 domain, ANK repeat and PH domain-containing protein 1 (Homo sapiens), … | ASAP1-stimulated ARF1 GTP hydrolysis, GDP FP detection | inhibition, % at 16.5 µM | 360,000 compounds, 0.19% hits | AID 624377, 2012; in the data active means inhibition above about 25%;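 further: 0% = vehicle with enzyme and substrate and 100% = no enzyme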
sPLA2-III inh = human group III sPLA2 inhibitors, primary screen, biochemical, QFRET, BODIPY PC-A2 liposome substrate; Group 3 secretory phospholipase A2 (Homo sapiens), Q9NZ20; QFRET BODIPY PC-A2 liposome hydrolysis, fluorescence; inhibition, % at 12.2 µM; 370,000 compounds, 0.56% hits; AID 743126, 2013;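 active means inhibition above mean plus 3 SD of compounds lying within the high and low control bounds, cut at about 19% in these data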;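 further: 0% = median of test compound wells and 100% = no enzyme DMSO wells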
ARFGAP1 confirm = ARFGAP1 inhibitor hit confirmation, biochemical, fluorescence polarization, triplicate; inhibition, % at 16.5 µM; shares compounds with ARFGAP1 inhibitor; 890 compounds, 30% hits; ARFGAP1-stimulated ARF1 GTP hydrolysis, GDP tracer FP; AID 651608, 2012;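 active means average inhibition over triplicates above the hit cutoff set in the earlier primary screen, cut at about 25% in these data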;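 further: 0% = Arfgap1 plus ARF1-GTP with DMSO and 100% = wells lacking Arfgap1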
Target sequence (Q62848 whole entry, looked up): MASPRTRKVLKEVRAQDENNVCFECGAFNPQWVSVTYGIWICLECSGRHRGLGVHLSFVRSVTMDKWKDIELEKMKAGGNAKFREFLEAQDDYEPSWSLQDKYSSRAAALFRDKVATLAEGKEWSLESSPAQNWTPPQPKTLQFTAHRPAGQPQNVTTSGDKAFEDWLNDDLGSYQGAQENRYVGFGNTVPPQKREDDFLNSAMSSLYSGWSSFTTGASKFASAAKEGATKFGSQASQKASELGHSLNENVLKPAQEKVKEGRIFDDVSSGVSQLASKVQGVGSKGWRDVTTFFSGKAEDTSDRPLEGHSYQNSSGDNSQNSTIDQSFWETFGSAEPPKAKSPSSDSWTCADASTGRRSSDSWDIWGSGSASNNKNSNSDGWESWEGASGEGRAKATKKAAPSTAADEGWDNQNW
Active calls of the source: *; . = not tested or not shown.

SMILES | bovine MsrA act | ARFGAP1 inhibitor | Rev-erbA mod | MsrA inh | ASAP1 inh | sPLA2-III inh | ARFGAP1 confirm
O=C(Nc1ccc(F)c(Cl)c1)c1ccc2sc([C@H]3C[C@H](O)[C@@H](CO)O3)nc2c1 | -1.0 | 24.8* | 2.4 | 1.1 | 13.1 | -0.4 | 4.5
CCOC(=O)c1cccc(-c2ccc(C=O)o2)c1 | -11.7 | 7.8 | -1.0 | 3.8 | -9.4 | 7.8 | .
O=C(CCSc1nnc(-c2ccncc2)o1)Nc1ccccc1Cl | -5.2 | 29.1* | -6.7 | -0.7 | -2.2 | 6.2 | -7.4
CCCCCCCCNC(=O)C1CSCCS(=O)(=O)N1Cc1ccc(OC)cc1 (centres undefined) | . | . | -4.3 | . | . | 2.9 | .
Cc1ccccc1Nc1c([N+](=O)[O-])cncc1[N+](=O)[O-] | -7.5 | 26.7* | 3.1 | 2.4 | 2.2 | 10.6 | 1.1
COC(=O)[C@]12C[C@H](CC(=O)N3CCC(c4ccccc4)CC3)C(=O)N(Cc3ccc(Cl)cc3Cl)C1=C[C@H](C(C)(C)C)O[C@@H]2C | . | . | 6.2 | . | . | 0.0 | .
CCOC(=O)Cc1nc(-c2cccc(C(F)(F)F)c2)no1 | -2.3 | 26.8* | -1.8 | 0.4 | 1.9 | -19.1 | 5.4
COc1cc(/C=N/Nc2ccc(C(F)(F)F)cn2)ccc1O | -0.8 | 28.6* | 3.6 | 3.2 | 9.1 | -17.4 | 4.3
O=C(OC12CCCN(C1)/C(=C/c1cccc(Cl)c1)C2)c1ccco1 (centres undefined) | . | . | 18.1 | . | . | 3.1 | .
CNC(C)C#Cc1ccc2sc3cccc(OC)c3c(=O)c2c1 (centres undefined) | -5.7 | 28.4* | -7.5 | 0.8 | 21.5 | -1.4 | 6.2
Cc1ccc(S(=O)(=O)n2ccc(-c3c(-c4ccc(Cl)cc4)noc3C)n2)cc1 | . | . | 2.6 | . | . | -0.8 | .
COC(=O)[C@]12CCCCC=C1N(Cc1ccc3c(c1)OCO3)C(=O)[C@H](CC(=O)N1CCSCC1)C2 | . | 1.0 | 2.8 | 0.6 | 10.4 | 5.2 | .
O=C(N=Nc1c(O)[nH]c2ccccc12)c1cc(-c2cccs2)[nH]n1 | -4.5 | 29.8* | -34.5 | 0.8 | 21.9 | 15.6 | 31.7*
COc1ccc2nc(/C=N/NC(=O)[C@H](CCSC)NC(=O)OC(C)(C)C)ccc2c1 | -4.1 | 26.7* | 2.4 | 3.6 | 10.7 | 0.4 | 1.1
N[C@@H](CS)C(=O)O | . | . | -0.1 | . | . | . | .
CC1(C)CC(=O)c2sc(N3CCCCC3)nc2C1 | -8.0 | 13.2 | 1.7 | 4.3 | 8.1 | -7.7 | .
Nc1ccc2cc3[nH]c4cc(N)ccc4c3nc2c1 | -0.9 | 46.4* | 1.8 | 0.2 | 11.5 | -75.2 | 73.2*
CCCCCC[C@H](CC)CN(C(=O)Oc1ccccc1)c1ccccc1 | . | . | -1.4 | . | . | 16.1 | .
O=C(Nc1ccccc1Cl)c1cc(C2CCCCN2C(=O)c2cccs2)on1 (centres undefined) | 0.3 | 1.1 | -1.3 | -1.5 | -13.1 | -4.0 | .
O=C(NCc1ccccc1)c1cc(C2CCCCN2C(=O)OCCF)on1 (centres undefined) | -1.3 | 24.8* | 3.0 | -0.9 | -13.1 | -6.0 | 3.1
COc1ccc(-c2nnn(CC(=O)NCc3ccc4c(c3)OCO4)n2)cc1OC | -2.1 | 6.2 | 7.8 | -0.4 | 11.5 | 0.3 | .
COc1ccccc1CN(C)C(=O)c1cc(S(=O)(=O)N2CCCCCC2)ccc1OC | 0.0 | -7.3 | 0.6 | 0.4 | -1.8 | 6.8 | .
Cc1ccc2cc(C)c3nnc(SCC(=O)Nc4nc5c(s4)CCCC5)n3c2c1C | -0.9 | 27.4* | -0.6 | 1.3 | -11.1 | -33.1 | -6.6
CCN(c1ccc(C)c(C)c1)S(=O)(=O)c1ccc2c(c1)CCN2C(=O)CCC(=O)O | -4.5 | 28.6* | -4.8 | 1.1 | 2.4 | 9.8 | -5.1
Cc1ccc(S(=O)(=O)N/N=C\c2cn(CC(N)=O)c3ccccc23)cc1 | -0.5 | 29.9* | 1.1 | 0.9 | 0.3 | 0.2 | -7.0
SMILES | bovine MsrA act | ARFGAP1 inhibitor | Rev-erbA mod | MsrA inh | ASAP1 inh | sPLA2-III inh | ARFGAP1 confirm
Cc1ccc(NC(=S)NNC(=O)C2CC2c2ccc(C)cc2)cc1 (centres undefined) | -10.9 | -1.9 | 3.5 | -0.7 | -7.3 | 14.7 | .
COc1ccc(OC)c([N+](=O)[O-])c1C(N)=O | -1.9 | 25.7* | -11.6 | 1.9 | 8.0 | 3.8 | -4.6
CC(C)CC(N)c1csc(Nc2ccc(C(=O)c3ccccc3)cc2)n1 (centres undefined) | -7.7 | 3.2 | -6.8 | -1.7 | -6.8 | 9.4 | .
Cc1ccccc1-n1c(=O)cc(N2CCc3ccccc32)[nH]c1=O | -1.7 | 25.3* | 3.4 | 0.6 | -4.6 | -6.6 | -3.8
O=C(C(=O)N1CCN(S(=O)(=O)c2cccc3ccccc23)CC1)c1cccc(C(F)(F)F)c1 | . | 2.5 | -1.2 | 0.5 | -1.6 | -11.8 | .
Nc1nnnn1/N=C/c1ccc(O)cc1 | -2.8 | -8.4 | -6.1 | 3.0 | 6.5 | -2.9 | .
COC(=O)COc1ccc2c(c1)O/C(=C\c1cccc([N+](=O)[O-])c1)C2=O | -0.8 | 7.2 | -4.5 | -0.5 | -4.8 | -0.9 | .
Cc1nn(-c2ccccc2)c2sc(C(=O)N3CCN(Cc4ccc(F)cc4)CC3)cc12 | . | . | 2.0 | . | . | -6.3 | .
Cc1c(NC(=S)N/N=C/c2cccc(O)c2)c(=O)n(-c2ccccc2)n1C | -4.5 | 8.6 | 0.1 | 3.0 | 8.3 | 3.9 | .
COc1cc(C(=O)O/N=C2\CCCc3c2ccc(OC)c3[N+](=O)[O-])cc(OC)c1OC | -8.4 | 25.1* | -1.7 | 0.1 | 11.4 | 0.7 | -7.1
O=C(OCC(=O)N1CCN(C(=O)c2ccco2)CC1)c1cc(-c2ccc(Cl)c(Cl)c2Cl)nc2ccccc12 | -0.2 | 36.5* | -12.9 | -0.5 | 24.5 | 4.4 | 44.7*
Cc1cc(C)c(S(=O)(=O)c2ccc(F)cc2C)c(Cl)n1 | -3.6 | 30.4* | 2.9 | 0.6 | 8.6 | 4.4 | 1.2
CC(C)(C)CC(C)(C)NC(=O)/C=C/C(=O)O | -5.3 | 25.1* | -5.9 | -0.5 | -15.6 | 2.2 | -1.7
CCOC(=O)C1CCCN(CCC(=O)Nc2ccccc2C)C1 (centres undefined) | -1.8 | 25.8* | 0.8 | 1.1 | 6.8 | 13.3 | -5.8
CCOC(=O)c1cnc2c(ccc3ccccc32)c1NCCCN(C)C | -2.3 | 18.9 | 7.9 | 0.8 | -2.5 | 9.0 | .

Assay outcomes deposited in PubChem BioAssay by several laboratories.
